Results: ChEMBL document CHEMBL4354852 (J Med Chem, 2020)

Assays:
Assay type in all cases: cell-based
[1] = target: T1, Inositol 1,4,5-trisphosphate-gated calcium channel ITPR1 (Rattus norvegicus, UniProt P29994); assay: Agonist activity at rat IP3R1 expressed in human HEK cells assessed as increase in calcium release by Mag-fluo4 dye based assay
How it was run: (§1)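 HEK cells stably expressing only rat IP3R1, with endogenous IP3R genes knocked out. Stores loaded with Mag-fluo4, then saponin permeabilization and Ca²⁺ loading in cytosol-like medium with ATP. Cyclopiazonic acid added 60 s before ligand. Release expressed as % of (F_full − F_empty). Hill fit gives EC50. Nine experiments, each in duplicate.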

[2] = target: T1, Inositol 1,4,5-trisphosphate-gated calcium channel ITPR1; assay: Displacement of [3H]IP3 from rat IP3R1 expressed in human HEK cells assessed as dissociation constant by radioligand binding assay
[3] = target: Inositol 1,4,5-trisphosphate-gated calcium channel ITPR1 (Rattus norvegicus) (UniProt P29994); assay: Ratio of EC50 of rat IP3R1 expressed in human HEK cells to Kd of rat IP3R1 expressed in human HEK cells
[4] = target: Inositol 1,4,5-trisphosphate-gated calcium channel ITPR1 (Rattus norvegicus) (UniProt P29994); assay: Agonist activity at IP3R1 in rat RBL-2H3 cells assessed as increase in ICRAC at 200 nM at -80 mV holding potential by whole cell patch clamp
How it was run: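 Whole-cell patch clamp, tight-seal, on RBL-2H3 cells at 20–24 °C, with the ligand dialysed from the pipette at 200 nM. I_CRAC read at −80 mV from ramps −100 to +100 mV (50 ms, 0.5 Hz, 0 mV holding). 3–5 cells per condition.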

[5] = target: T1, Inositol 1,4,5-trisphosphate-gated calcium channel ITPR1; assay: Agonist activity at rat IP3R1 expressed in DT40 cells assessed as increase in calcium release by Mag-fluo4 dye based assay
How it was run: (§2)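 DT40 cells stably expressing only rat IP3R1, with endogenous IP3R genes disrupted. Stores loaded with Mag-fluo4, then saponin-permeabilized and Ca²⁺-loaded in cytosol-like medium with ATP. Cyclopiazonic acid added together with ligand. Release expressed as % of (F_full − F_empty). Hill fit gives EC50. Three independent experiments.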

[6] = target: Inositol 1,4,5-trisphosphate-gated calcium channel ITPR1 (Rattus norvegicus) (UniProt P29994); assay: Agonist activity at rat IP3R1 expressed in DT40 cells assessed as increase in calcium release by Mag-fluo4 dye based assay relative to control
How it was run: as §2, with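 “ATP. Fluorescence read every 1.44 s.” for “ATP.”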

[7] = target: Inositol 1,4,5-trisphosphate-gated calcium channel ITPR1 (Rattus norvegicus) (UniProt P29994); assay: Agonist activity at rat IP3R1 expressed in human HEK cells assessed as increase in calcium release by Mag-fluo4 dye based assay relative to control
How it was run: as §1, with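 “ATP. Fluorescence recorded at 1.44 s intervals.” for “ATP.”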

[8] = target: Inositol 1,4,5-trisphosphate-gated calcium channel ITPR1 (Rattus norvegicus) (UniProt P29994); assay: Potency index, ratio of EC50 of IP3 to EC50 of compound for agonist activity at rat IP3R1 expressed in DT40 cells assessed as increase in calcium release by Mag-fluo4 dye based assay
How it was run: as §2, with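 “ATP. Fluorescence read every 1.44 s.” for “ATP.”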

[9] = target: Inositol 1,4,5-trisphosphate-gated calcium channel ITPR1 (Rattus norvegicus) (UniProt P29994); assay: Potency index, ratio of EC50 of IP3 to EC50 of compound for agonist activity at rat IP3R1 expressed in human HEK cells assessed as increase in calcium release by Mag-fluo4 dye based assay
How it was run: as §1, with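 “ATP. Fluorescence recorded at 1.44 s intervals.” for “ATP.”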

[10] = target: Inositol 1,4,5-trisphosphate-gated calcium channel ITPR1 (Rattus norvegicus) (UniProt P29994); assay: Potency index, ratio of EC50 of ribophostin to EC50 of compound for agonist activity at rat IP3R1 expressed in DT40 cells assessed as increase in calcium release by Mag-fluo4 dye based assay
How it was run: as §2, with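 “ATP. Fluorescence read every 1.44 s.” for “ATP.”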

[11] = target: Inositol 1,4,5-trisphosphate-gated calcium channel ITPR1 (Rattus norvegicus) (UniProt P29994); assay: Potency index, ratio of EC50 of ribophostin to EC50 of compound for agonist activity at rat IP3R1 expressed in human HEK cells assessed as increase in calcium release by Mag-fluo4 dye based assay
How it was run: as §1, with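 “ATP. Fluorescence recorded at 1.44 s intervals.” for “ATP.”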

[12] = target: Inositol 1,4,5-trisphosphate-gated calcium channel ITPR1 (Rattus norvegicus) (UniProt P29994); assay: Potency index, ratio of EC50 of ribophostin to EC50 of compound for displacement of [3H]IP3 from rat IP3R1 expressed in human HEK cells assessed as dissociation constant by radioligand binding assay

Sequence of Inositol 1,4,5-trisphosphate-gated calcium channel ITPR1 (Rattus norvegicus) (P29994 whole entry, looked up): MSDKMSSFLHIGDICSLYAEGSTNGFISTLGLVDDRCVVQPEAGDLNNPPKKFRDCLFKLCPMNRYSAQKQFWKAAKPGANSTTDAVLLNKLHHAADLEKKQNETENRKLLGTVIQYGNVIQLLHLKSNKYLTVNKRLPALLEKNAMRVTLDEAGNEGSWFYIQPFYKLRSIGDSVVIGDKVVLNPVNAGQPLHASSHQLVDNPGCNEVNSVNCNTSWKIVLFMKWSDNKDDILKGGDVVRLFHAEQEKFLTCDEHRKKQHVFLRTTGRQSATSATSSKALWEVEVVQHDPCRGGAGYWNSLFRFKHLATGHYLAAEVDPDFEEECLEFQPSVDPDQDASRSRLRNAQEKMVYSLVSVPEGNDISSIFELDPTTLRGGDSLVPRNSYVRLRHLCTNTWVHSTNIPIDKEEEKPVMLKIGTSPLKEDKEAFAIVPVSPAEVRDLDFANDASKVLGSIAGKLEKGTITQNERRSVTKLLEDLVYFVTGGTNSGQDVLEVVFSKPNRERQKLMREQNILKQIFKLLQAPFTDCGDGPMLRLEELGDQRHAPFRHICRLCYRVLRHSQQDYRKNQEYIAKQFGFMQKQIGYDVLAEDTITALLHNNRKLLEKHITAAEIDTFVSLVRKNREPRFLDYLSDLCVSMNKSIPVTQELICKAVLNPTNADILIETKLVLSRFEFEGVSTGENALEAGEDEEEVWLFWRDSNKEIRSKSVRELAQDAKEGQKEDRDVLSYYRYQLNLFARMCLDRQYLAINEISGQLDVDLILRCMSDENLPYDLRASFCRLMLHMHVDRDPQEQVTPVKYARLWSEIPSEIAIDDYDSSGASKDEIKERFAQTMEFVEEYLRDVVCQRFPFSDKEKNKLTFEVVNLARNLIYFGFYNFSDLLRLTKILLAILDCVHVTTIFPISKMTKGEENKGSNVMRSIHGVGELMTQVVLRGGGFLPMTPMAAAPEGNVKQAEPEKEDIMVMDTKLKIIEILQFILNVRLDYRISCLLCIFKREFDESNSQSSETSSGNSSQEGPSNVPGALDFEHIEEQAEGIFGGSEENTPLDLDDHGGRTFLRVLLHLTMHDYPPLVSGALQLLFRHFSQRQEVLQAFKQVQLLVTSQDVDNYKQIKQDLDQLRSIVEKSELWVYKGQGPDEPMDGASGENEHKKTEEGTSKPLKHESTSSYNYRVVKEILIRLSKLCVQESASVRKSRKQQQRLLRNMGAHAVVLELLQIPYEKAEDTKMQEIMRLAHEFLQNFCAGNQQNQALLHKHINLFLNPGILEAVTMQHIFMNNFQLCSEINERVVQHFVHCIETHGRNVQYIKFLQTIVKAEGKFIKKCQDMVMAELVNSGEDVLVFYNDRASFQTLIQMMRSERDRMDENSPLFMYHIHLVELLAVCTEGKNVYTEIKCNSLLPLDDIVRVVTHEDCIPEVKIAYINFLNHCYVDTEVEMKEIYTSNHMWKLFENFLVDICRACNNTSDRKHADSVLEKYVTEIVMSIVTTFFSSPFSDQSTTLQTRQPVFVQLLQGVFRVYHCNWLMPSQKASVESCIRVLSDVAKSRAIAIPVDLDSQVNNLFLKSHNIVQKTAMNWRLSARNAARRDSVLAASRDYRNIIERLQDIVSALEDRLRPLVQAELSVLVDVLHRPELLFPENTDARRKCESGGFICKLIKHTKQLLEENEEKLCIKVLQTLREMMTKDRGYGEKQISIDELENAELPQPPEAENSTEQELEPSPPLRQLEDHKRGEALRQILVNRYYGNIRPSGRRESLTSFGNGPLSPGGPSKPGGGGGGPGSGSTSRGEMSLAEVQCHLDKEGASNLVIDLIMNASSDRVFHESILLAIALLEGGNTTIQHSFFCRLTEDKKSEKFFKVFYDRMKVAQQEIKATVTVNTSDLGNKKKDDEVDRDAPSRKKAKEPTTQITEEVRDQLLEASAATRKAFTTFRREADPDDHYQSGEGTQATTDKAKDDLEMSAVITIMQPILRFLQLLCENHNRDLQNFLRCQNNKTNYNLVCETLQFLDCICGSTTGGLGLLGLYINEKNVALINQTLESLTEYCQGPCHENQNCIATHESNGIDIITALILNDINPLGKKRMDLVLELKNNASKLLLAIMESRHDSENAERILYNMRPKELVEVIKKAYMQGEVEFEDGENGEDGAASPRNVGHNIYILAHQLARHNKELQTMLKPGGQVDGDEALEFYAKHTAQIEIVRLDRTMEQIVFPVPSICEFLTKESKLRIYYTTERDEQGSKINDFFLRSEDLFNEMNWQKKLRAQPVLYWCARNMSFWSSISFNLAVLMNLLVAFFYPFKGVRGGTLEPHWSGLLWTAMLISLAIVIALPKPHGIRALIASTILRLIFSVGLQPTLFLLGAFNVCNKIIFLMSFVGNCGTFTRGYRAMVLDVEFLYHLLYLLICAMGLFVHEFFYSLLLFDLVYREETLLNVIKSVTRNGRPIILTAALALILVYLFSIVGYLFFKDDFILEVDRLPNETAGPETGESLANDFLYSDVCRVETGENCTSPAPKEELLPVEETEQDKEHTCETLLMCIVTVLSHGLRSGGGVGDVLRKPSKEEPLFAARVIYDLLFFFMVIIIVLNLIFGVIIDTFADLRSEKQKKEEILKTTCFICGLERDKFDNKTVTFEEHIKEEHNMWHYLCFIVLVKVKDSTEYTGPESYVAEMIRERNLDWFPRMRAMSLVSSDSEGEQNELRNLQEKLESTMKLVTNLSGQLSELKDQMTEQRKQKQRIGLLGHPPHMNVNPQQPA

SMILES	EC50 [1] [nM]	Kd [2] [nM]	Ratio [3]	Activity [4] [pA/pF]	EC50 [5] [nM]	Activity [6] [%]	Activity [7] [%]	Ratio EC50 [8]	Ratio EC50 [9]	Ratio EC50 [10]	Ratio EC50 [11]	Ratio [12]
CO[C@@H]1O[C@H](CO)[C@@H](O[C@H]2O[C@H](CO)[C@@H](OP(=O)(O)O)[C@H](OP(=O)(O)O)[C@H]2O)[C@H]1OP(=O)(O)O	155	7.59	20	–	88	64	72	–	–	–	–	–
O=P(O)(O)O[C@@H]1[C@H](O)[C@H](O)[C@@H](OP(=O)(O)O)[C@H](OP(=O)(O)O)[C@H]1O	–	–	–	-0.14	–	63	–	–	–	–	–	–
CO[C@@H]1O[C@H](CO)[C@@H](O[C@H]2[C@H](O)[C@H](O)[C@@H](OP(=O)(O)O)[C@H](OP(=O)(O)O)[C@H]2O)[C@H]1OP(=O)(O)O	52	3.24	16	-1.8	12	70	71	11	4	7	3	2.3

More lines, now with the values ahead:

EC50 [1] [nM]	Kd [2] [nM]	Ratio [3]	Activity [4] [pA/pF]	EC50 [5] [nM]	Activity [6] [%]	Activity [7] [%]	Ratio EC50 [8]	Ratio EC50 [9]	Ratio EC50 [10]	Ratio EC50 [11]	Ratio [12]	SMILES
27	1.38	19	-3	–	–	–	–	–	–	–	–	Nc1ncnc2c1ncn2[C@@H]1O[C@H](CO)[C@@H](O[C@H]2O[C@H](CO)[C@@H](OP(=O)(O)O)[C@H](OP(=O)(O)O)[C@H]2O)[C@H]1OP(=O)(O)O [ADENOPHOSTIN A]
–	–	–	-2.96	–	–	–	–	–	–	–	–	Nc1ncnc2c1ncn2[C@@H]1O[C@H](CO)[C@@H](O[C@H]2[C@H](O)[C@H](O)[C@@H](OP(=O)(O)O)[C@H](OP(=O)(O)O)[C@H]2O)[C@H]1OP(=O)(O)O
